Data on 16 compounds can be found in ChEMBL document CHEMBL2380204, “Discovery of a new HIV-1 inhibitor scaffold and synthesis of potential prodrugs of indazoles” (Bioorg Med Chem Lett, 2013).

A short description of data set [1]: Therapeutic index, ratio of TC50 for human MT4 cells to EC50 for Human immunodeficiency virus 1 NL43 infected in human MT4 cells. The format is cell-based. Particulars: read-out: TI. The essentials: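 Index calculated as TC50/EC50. TC50 and EC50 are each the mean of two experiments.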
Data set [2] has as its system Human immunodeficiency virus 1. As to the kind of experiment: Antiviral activity against 0.0005 MOI Human immunodeficiency virus 1 NL43 infected in human MT4 cells assessed as protection against virus-induced cytopathicity after 4 days by WST1 assay. It is filed as functional, organism-based. Particulars: Human immunodeficiency virus 1, NL43, MT4, 96 h. The method, boiled down: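 Antiviral EC50 defined as 50% effective concentration. Values are the mean of two experiments, with SD normally under 20%.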

Data set [3] can be described thus: Cytotoxicity against human MT4 cells by WST1 assay. It is filed as cell-based. Particulars: read-out: TC50 (the source's name). The essentials: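 TC50 defined as 50% toxic concentration. Values are the mean of two experiments, with SD normally under 20%.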
A short description of data set [4]: Chemical stability in phosphate buffer after 40 mins at pH 7.4. The format is physicochemical. Particulars: pH 7.4, 40 min. The essentials: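 Compound incubated in phosphate buffer at pH 7.4 and 37 °C for 40 min. Hydrolysis monitored.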
Data set [5] relates to Plasma. As to the kind of experiment: Prodrug activation in 80% phosphate buffered human plasma assessed as compound remaining after 40 mins at pH 7.4. Particulars: pH 7.4, 40 min. It is filed as cell-free. The method, boiled down: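 Incubated in phosphate-buffered 80% human plasma at pH 7.4 and 37 °C. Percent of compound remaining measured at 40 min, along with time-dependent formation of the parent indazole.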

Data set [6] is described as follows: Aqueous solubility in phosphate buffer at pH 7.4. It is filed as physicochemical. The essentials:
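Aqueous solubility measured in phosphate buffer at pH 7.4 as a preliminary screen. Reported in µM.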

Data set [7] can be described thus: Metabolic stability in mouse liver microsomes after 40 mins by LC-MS/MS analysis. The format is ADME, Microsome. Particulars: read-out: Stability. Background: Microsomes from liver hold many membrane-bound enzymes, among them those of drug oxidation.

The term EC50 denotes the midpoint of the concentration-response curve. The solubility is the concentration that dissolves in the medium under given conditions.

In brackets after ≈: the same amount, converted by molar mass.

In the case of `COc1cccc(-c2nc(Nc3ccc4[nH]ncc4c3)c3c(F)cccc3n2)c1`, the selectivity ratio in data set [1] stood at 10. In addition, the concentration for a half-maximal effect (EC50) in data set [2] is 11 µM.
Take `COc1ccc(-c2cnc(Nc3ccc4[nH]ncc4c3)o2)cc1`: the selectivity ratio in data set [1] was more than 1. Further, the CC50 in data set [3] was more than 100 µM. For the same compound, the EC50 in data set [2] came out at 100 µM.
Turning to `O=C(O)CCC(=O)OCn1ncc2cc(Nc3ncc(-c4ccc(Cl)cc4)o3)ccc21`, the results for the Stability entry in data set [4] and in data set [5] were “Stable” and 35%, respectively. This compound came in with a solubility in data set [6] of 60 µM (≈ 26.5 µg/mL).
Turning to `Clc1cccc(-c2cnc(Nc3ccc4[nH]ncc4c3)o2)c1`, the selectivity ratio in data set [1] is more than 1.9. The CC50 in data set [3] is more than 100 µM. Further, in data set [2], the EC50 was 54 µM.
Regarding `O=[N+]([O-])c1ccc(N2CCCC(Nc3ccc4[nH]ncc4c3)C2)c(F)c1` (configuration not stated), the selectivity ratio in data set [1] amounted to 10. The concentration for a half-maximal effect (EC50) in data set [2] stood at 13 µM.
`COc1ccc(-c2cnc(Nc3ccc4[nH]ncc4c3)o2)cc1OC`: the selectivity ratio in data set [1] was found to be 50. The CC50 in data set [3] stood at 21 µM. The EC50 in data set [2] is 0.42 µM.
The like results for `COc1cccc(-c2cnc(Nc3ccc4[nH]ncc4c3)o2)c1` were, in that order, more than 45, more than 90 µM and 2 µM.
Taken in the same sequence, the figures for `Clc1ccccc1-c1cnc(Nc2ccc3[nH]ncc3c2)o1` were more than 11, more than 100 µM and 9 µM.
As for `c1ccc(-c2cnc(Nc3ccc4[nH]ncc4c3)o2)cc1`, the remaining at 40 min in data set [7] is 9%. Further, in data set [1], the selectivity ratio was more than 45. In data set [3], the CC50 was more than 90 µM. For the same compound, the EC50 in data set [2] worked out at 2 µM.
On to `Clc1ccc(-c2cnc(Nc3ccc4[nH]ncc4c3)o2)cc1Cl`, for which the selectivity ratio in data set [1] is more than 2.9. Moreover, the CC50 in data set [3] is more than 100 µM. Further, in data set [2], the half-maximal effective concentration (EC50) stood at 35 µM.
Taken in the same sequence, the figures for `COc1ccccc1-c1cnc(Nc2ccc3[nH]ncc3c2)o1` were more than 1, more than 100 µM and 100 µM.
Consider `O=C(NCc1ccc([N+](=O)[O-])cc1F)Nc1ccc2[nH]ncc2c1`, for which the selectivity ratio in data set [1] was found to be 15. Further, the half-maximal effective concentration (EC50) in data set [2] is 6 µM.
As for `c1cc2[nH]ncc2cc1Nc1ncc(-c2ccc3c(c2)OCO3)o1`, the selectivity ratio in data set [1] was 31. Further, the CC50 in data set [3] came out at 83 µM. In addition, the EC50 in data set [2] came to 2.7 µM.
Consider `Clc1ccc(-c2cnc(Nc3ccc4[nH]ncc4c3)o2)cc1`, for which the solubility in data set [6] stood at 0.2 µM (≈ 0.0621 µg/mL). The remaining at 40 min in data set [7] is 83%. Besides, the selectivity ratio in data set [1] was more than 30. The CC50 in data set [3] is more than 90 µM. Moreover, the half-maximal effective concentration (EC50) in data set [2] came to 3 µM.
As to `O=C(O)c1ccccc1C(=O)OCn1ncc2cc(Nc3ncc(-c4ccc(Cl)cc4)o3)ccc21`, the Stability entry in data set [5] is reported as “Stable”. The compound also had a solubility in data set [6] of 66 µM (≈ 32.3 µg/mL).
As for `COc1cc(-c2cnc(Nc3ccc4[nH]ncc4c3)o2)ccc1Cl`, the selectivity ratio in data set [1] turned out to be 53. In data set [3], the CC50 is 80 µM. The EC50 in data set [2] amounted to 1.5 µM.
